Measured values taken from ChEMBL document CHEMBL1142303, “Imidazo[2,1-b]thiazole system: a scaffold endowing dihydropyridines with selective cardiodepressant activity” (J Med Chem, 2008).

Tests used:
Cavia porcellus [1] = organism: Cavia porcellus; experiment: Inotropic activity at L type calcium channel in guinea pig left atrium assessed as decrease in tension at 100 uM relative to control; format: tissue-based; parameters: scale not given: the % may be the effect or the level left; conditions: Cardiac atrium
Cavia porcellus [2] = organism: Cavia porcellus; experiment: Activity at L type calcium channel in K+ depolarized guinea pig aortic strip assessed as inhibition of calcium induced contraction at 100 uM; format: tissue-based; parameters: scale not given: the % may be the effect or the level left; conditions: Aorta
In short: (§1)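 Guinea-pig aortic strips depolarized with 80 mM K+. Drugs added cumulatively. Readout is percent inhibition of calcium-induced contraction, n = 5–6. Control versus treated values tested at each concentration by Student's t-test, P < 0.05.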

Cavia porcellus [3] = organism: Cavia porcellus; experiment: Chronotropic activity at L type calcium channel in guinea pig right atrium assessed as decrease in spontaneous beating at 100 uM relative to control; format: tissue-based; parameters: scale not given: the % may be the effect or the level left; conditions: Cardiac atrium
Cavia porcellus [4] = organism: Cavia porcellus; experiment: Chronotropic activity at L type calcium channel in guinea pig right atrium assessed as decrease in spontaneous beating; format: tissue-based; conditions: Cardiac atrium
In short: (§2)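 Guinea-pig atria: left atrium driven at 1 Hz for inotropy, spontaneously beating right atrium for chronotropy. Increasing cumulative doses, readout is percent decrease. EC50 (inotropic) and EC30 (chronotropic) by Litchfield–Wilcoxon probit analysis on log concentration–response curves, n = 6–7. Not calculated when the maximum effect was below 50%.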

[5] = Inotropic activity at L type calcium channel in guinea pig left atrium assessed as decrease in tension; format: tissue-based; conditions: Cavia porcellus, Cardiac atrium; in short: as §2
Cavia porcellus [6] = organism: Cavia porcellus; experiment: Chronotropic activity at L type calcium channel in guinea pig right atrium assessed as decrease in spontaneous beating at 10 uM relative to control; format: tissue-based; parameters: scale not given: the % may be the effect or the level left; conditions: Cardiac atrium
Cavia porcellus [7] = organism: Cavia porcellus; experiment: Inotropic activity at L type calcium channel in guinea pig left atrium assessed as decrease in tension at 1 uM relative to control; format: tissue-based; parameters: scale not given: the % may be the effect or the level left; conditions: Cardiac atrium
[8] = Activity at L type calcium channel in K+ depolarized guinea pig longitudinal smooth muscle assessed as inhibition of calcium induced contraction; parameters: species or system Cavia porcellus
Cavia porcellus [9] = organism: Cavia porcellus; experiment: Activity at L type calcium channel in K+ depolarized guinea pig longitudinal smooth muscle assessed as inhibition of calcium induced contraction at 10 uM; parameters: scale not given: the % may be the effect or the level left
Cavia porcellus [10] = organism: Cavia porcellus; experiment: Activity at L type calcium channel in K+ depolarized guinea pig longitudinal smooth muscle assessed as inhibition of calcium induced contraction at 100 uM; parameters: scale not given: the % may be the effect or the level left
Cavia porcellus [11] = organism: Cavia porcellus; experiment: Chronotropic activity at L type calcium channel in guinea pig right atrium assessed as decrease in spontaneous beating at 5 uM relative to control; format: tissue-based; parameters: scale not given: the % may be the effect or the level left; conditions: Cardiac atrium
Cavia porcellus [12] = organism: Cavia porcellus; experiment: Inotropic activity at L type calcium channel in guinea pig left atrium assessed as decrease in tension at 50 uM relative to control; format: tissue-based; parameters: scale not given: the % may be the effect or the level left; conditions: Cardiac atrium
Cavia porcellus [13] = organism: Cavia porcellus; experiment: Activity at L type calcium channel in K+ depolarized guinea pig aortic strip assessed as inhibition of calcium induced contraction at 50 uM; format: tissue-based; parameters: scale not given: the % may be the effect or the level left; conditions: Aorta; in short: as §1
Cavia porcellus [14] = organism: Cavia porcellus; experiment: Activity at L type calcium channel in K+ depolarized guinea pig aortic strip assessed as inhibition of calcium induced contraction at 10 uM; format: tissue-based; parameters: scale not given: the % may be the effect or the level left; conditions: Aorta; in short: as §1
Cavia porcellus [15] = organism: Cavia porcellus; experiment: Inotropic activity at L type calcium channel in guinea pig left atrium assessed as decrease in tension at 10 uM relative to control; format: tissue-based; parameters: scale not given: the % may be the effect or the level left; conditions: Cardiac atrium
Cavia porcellus [16] = organism: Cavia porcellus; experiment: Activity at L type calcium channel in K+ depolarized guinea pig longitudinal smooth muscle assessed as inhibition of calcium induced contraction at 1 uM; parameters: scale not given: the % may be the effect or the level left
Cavia porcellus [17] = organism: Cavia porcellus; experiment: Inotropic activity at L type calcium channel in guinea pig left atrium assessed as decrease in tension at 0.5 uM relative to control; format: tissue-based; parameters: scale not given: the % may be the effect or the level left; conditions: Cardiac atrium
Cavia porcellus [18] = organism: Cavia porcellus; experiment: Chronotropic activity at L type calcium channel in guinea pig right atrium assessed as decrease in spontaneous beating at 50 uM relative to control; format: tissue-based; parameters: scale not given: the % may be the effect or the level left; conditions: Cardiac atrium

Row | Structure (SMILES) | EC50 [5] [µM] | Activity (Cavia porcellus [2]) [%] | EC30 (Cavia porcellus [4]) [µM] | Activity (Cavia porcellus [6]) [%] | Activity (Cavia porcellus [12]) [%] | Activity (Cavia porcellus [13]) [%] | further results
1 | COC(=O)C1=C(C)NC(C)=C(C(=O)OC)C1c1c(-c2cc(OC)ccc2OC)nc2sc(Cl)cn12 | 0.9 | 11 | 0.36 | – | – | – | Activity (Cavia porcellus [1]): 55%; Activity (Cavia porcellus [3]): 84%
2 | CCCc1cn2c(C3C(C(=O)OC)=C(C)NC(C)=C3C(=O)OC)c(-c3c(OC)ccc(OC)c3[N+](=O)[O-])nc2s1 | 0.039 | 5 | – | – | 55 | – | Activity (Cavia porcellus [10]): 89%; Activity (Cavia porcellus [11]): 25%; IC50 [8]: 12.8 µM
3 | COC(=O)C1=C(C)NC(C)=C(C(=O)OC)C1c1c(-c2cc(OC)c(OC)c(OC)c2)nc2sccn12 | – | 44 | – | – | – | – | Activity (Cavia porcellus [16]): 64%; Activity (Cavia porcellus [11]): 25%; Activity (Cavia porcellus [7]): 42%; IC50 [8]: 0.55 µM
4 | COC(=O)C1=C(C)NC(C)=C(C(=O)OC)C1c1c(C)nc2sc(C)cn12 | – | 33 | – | – | – | – | Activity (Cavia porcellus [17]): 43%; Activity (Cavia porcellus [18]): 38%
5 | COC(=O)C1=C(C)NC(C)=C(C(=O)OC)C1c1c(-c2ccc(OC)c(OC)c2)nc2sccn12 | 2.64 | – | 1.44 | – | – | 15 | Activity (Cavia porcellus [1]): 61%; Activity (Cavia porcellus [18]): 80%
6 | COC(=O)C1=C(C)NC(C)=C(C(=O)OC)C1c1c(-c2cc(OC)ccc2OC)nc2sc(C)cn12 | 1.43 | 15 | 1.36 | 58 | 78 | – | –
7 | CCc1cn2c(C3C(C(=O)OC)=C(C)NC(C)=C3C(=O)OC)c(-c3cc(OC)ccc3OC)nc2s1 | 2.24 | – | 0.73 | 92 | 72 | 29 | –
8 | COC(=O)C1=C(C)NC(C)=C(C(=O)OC)C1c1c(Cl)nc2scc(C)n12 | 0.103 | – | – | 39 | – | 47 | Activity (Cavia porcellus [7]): 79%

More lines, in order of falling EC50 [5], values ahead:

Row | EC50 [5] [µM] | Structure (SMILES) | Activity (Cavia porcellus [2]) [%] | EC30 (Cavia porcellus [4]) [µM] | Activity (Cavia porcellus [6]) [%] | Activity (Cavia porcellus [12]) [%] | Activity (Cavia porcellus [13]) [%] | further results
9 | 1.96 | COC(=O)C1=C(C)NC(C)=C(C(=O)OC)C1c1c(-c2ccccc2)nc2sc(Cl)cn12 | – | 2.14 | 87 | – | 22 | Activity (Cavia porcellus [1]): 58%
10 | 0.59 | COC(=O)C1=C(C)NC(C)=C(C(=O)OC)C1c1c(-c2ccccc2)nc2sc(C)c(C)n12 | 12 | 0.33 | – | – | – | Activity (Cavia porcellus [11]): 94%; Activity (Cavia porcellus [1]): 76%
11 | 0.44 | COC(=O)C1=C(C)NC(C)=C(C(=O)OC)C1c1c(-c2cc(OC)ccc2OC)nc2sccn12 | 24 | – | 31 | 92 | – | IC50 [8]: 12.3 µM; Activity (Cavia porcellus [9]): 51%
12 | 0.36 | COC(=O)C1=C(C)NC(C)=C(C(=O)OC)C1c1c(-c2cc(OC)c([N+](=O)[O-])cc2OC)nc2sc(Cl)cn12 | – | 0.31 | – | – | – | Activity (Cavia porcellus [11]): 90%; Activity (Cavia porcellus [14]): 19%; Activity (Cavia porcellus [15]): 58%
13 | 0.18 | COC(=O)C1=C(C)NC(C)=C(C(=O)OC)C1c1c(Cl)nc2sc(Cl)cn12 | – | – | 37 | 77 | 34 | –
14 | 0.13 | COC(=O)C1=C(C)NC(C)=C(C(=O)OC)C1c1c(C)nc2sc(Cl)cn12 | – | – | 30 | 63 | 24 | –
15 | 0.093 | COC(=O)C1=C(C)NC(C)=C(C(=O)OC)C1c1c(-c2ccccc2C(F)(F)F)nc2sccn12 | 24 | – | 25 | – | – | Activity (Cavia porcellus [7]): 56%; IC50 [8]: 1.66 µM; Activity (Cavia porcellus [9]): 92%
